Source: ChEMBL document CHEMBL5705905, “Pharmacological targeting of kinases MST1 and MST2 augments tissue repair and regeneration” (Sci Transl Med, 2016)
pIC50: −log10 of the molar value. Calls of active or inactive are those of the source. The calls are words filed in the database; no cut-off is given here.

Columns and labels:
[1] = target: T1, Serine/threonine-protein kinase 4 (Homo sapiens, UniProt Q13043); assay: Inhibition of Flag-tagged full-length MST1 (unknown origin) transfected in HEK293T cells assessed as MOB1a phosphorylation level incubated for 3 hrs by immunoblot analysis
T1 sequence (Q13043 whole entry): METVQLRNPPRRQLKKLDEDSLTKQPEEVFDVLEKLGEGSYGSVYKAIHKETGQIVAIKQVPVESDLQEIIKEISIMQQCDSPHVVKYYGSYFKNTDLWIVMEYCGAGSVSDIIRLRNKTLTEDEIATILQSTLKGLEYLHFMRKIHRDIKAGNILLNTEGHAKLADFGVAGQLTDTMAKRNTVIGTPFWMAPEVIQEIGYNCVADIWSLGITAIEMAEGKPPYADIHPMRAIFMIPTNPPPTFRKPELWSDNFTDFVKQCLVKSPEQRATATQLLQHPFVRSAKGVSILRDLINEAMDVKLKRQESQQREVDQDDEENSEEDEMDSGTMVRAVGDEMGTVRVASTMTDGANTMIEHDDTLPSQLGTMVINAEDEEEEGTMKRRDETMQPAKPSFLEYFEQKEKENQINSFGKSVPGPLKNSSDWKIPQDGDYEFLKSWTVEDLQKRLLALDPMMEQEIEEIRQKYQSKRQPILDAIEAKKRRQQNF

[2] = target: Bone morphogenetic protein receptor type-1A (Homo sapiens) (UniProt P36894); assay: Inhibition of BMPR1A (unknown origin) assessed as remaining activity at 1 uM by Kinome scan method relative to control
Outline: (§1)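 Active-site-dependent competition-binding (KINOMEscan) panel of 468 kinases, test compound at 1 μM (from a 10 mM DMSO stock). Read-out is ctrl% = (test signal − positive control signal)/(negative control signal − positive control signal) × 100. DMSO is the negative control (100%) and a control compound is the positive control (0%). Lower ctrl% means tighter binding.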

[3] = target: Bone morphogenetic protein receptor type-1B (Homo sapiens) (UniProt O00238); assay: Inhibition of BMPR1B (unknown origin) assessed as remaining activity at 1 uM by Kinome scan method relative to control; outline: as §1
[4] = target: Tyrosine-protein kinase BTK (Homo sapiens) (UniProt Q06187); assay: Inhibition of BTK (unknown origin) assessed as remaining activity at 1 uM by Kinome scan method relative to control; outline: as §1
[5] = target: Cyclin-dependent kinase 11B (Homo sapiens) (UniProt P21127); assay: Inhibition of CDC2L1 (unknown origin) assessed as remaining activity at 1 uM by Kinome scan method relative to control
Outline: (§2)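 Active-site-dependent competition-binding profiling (KINOMEscan) at 1 μM against a 468-kinase panel; compound supplied from a 10 mM DMSO stock. Read-out is ctrl% = (test signal − positive control signal)/(negative control signal − positive control signal) × 100. DMSO is the negative control (100%) and a control compound the positive control (0%). Lower ctrl% means tighter binding.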

[6] = target: Cyclin-dependent kinase 2 (Homo sapiens) (UniProt P24941); assay: Inhibition of CDK2 (unknown origin) assessed as remaining activity at 1 uM by Kinome scan method relative to control; outline: as §2
[7] = target: Dual specificity protein kinase CLK1 (Homo sapiens) (UniProt P49759); assay: Inhibition of CLK1 (unknown origin) assessed as remaining activity at 1 uM by Kinome scan method relative to control; outline: as §2
[8] = target: Serine/threonine-protein kinase 17B (Homo sapiens) (UniProt O94768); assay: Inhibition of DRAK2 (unknown origin) assessed as remaining activity at 1 uM by Kinome scan method relative to control
[9] = test system: Receptor-type tyrosine-protein kinase FLT3 (Homo sapiens), P36888 [R834Q]; assay: Inhibition of FLT3 R834Q mutant (unknown origin) assessed as remaining activity at 1 uM by Kinome scan method relative to control
[10] = target: Homeodomain-interacting protein kinase 2 (Homo sapiens) (UniProt Q9H2X6); assay: Inhibition of HIPK2 (unknown origin) assessed as remaining activity at 1 uM by Kinome scan method relative to control
[11] = target: Tyrosine-protein kinase JAK1 (Homo sapiens, UniProt P23458); assay: Inhibition of JAK1 JH1 domain (unknown origin) assessed as remaining activity at 1 uM by Kinome scan method relative to control
[12] = target: Mitogen-activated protein kinase 9 (Homo sapiens) (UniProt P45984); assay: Inhibition of JNK2 (unknown origin) assessed as remaining activity at 1 uM by Kinome scan method relative to control
[13] = target: Dual specificity mitogen-activated protein kinase kinase 6 (Homo sapiens) (UniProt P52564); assay: Inhibition of MEK6 (unknown origin) assessed as remaining activity at 1 uM by Kinome scan method relative to control
[14] = target: Serine/threonine-protein kinase Nek3 (Homo sapiens) (UniProt P51956); assay: Inhibition of NEK3 (unknown origin) assessed as remaining activity at 1 uM by Kinome scan method relative to control
[15] = target: Phosphatidylinositol 3-kinase C2 domain-containing subunit gamma (Homo sapiens) (UniProt O75747); assay: Inhibition of PIK3C2G (unknown origin) assessed as remaining activity at 1 uM by Kinome scan method relative to control
[16] = target: cAMP-dependent protein kinase catalytic subunit beta (Homo sapiens) (UniProt P22694); assay: Inhibition of PKAC-beta (unknown origin) assessed as remaining activity at 1 uM by Kinome scan method relative to control
[17] = target: TGF-beta receptor type-2 (Homo sapiens) (UniProt P37173); assay: Inhibition of TGFBR2 (unknown origin) assessed as remaining activity at 1 uM by Kinome scan method relative to control
[18] = target: Serine/threonine-protein kinase ULK1 (Homo sapiens) (UniProt O75385); assay: Inhibition of ULK1 (unknown origin) assessed as remaining activity at 1 uM by Kinome scan method relative to control
[19] = target: Serine/threonine-protein kinase WNK3 (Homo sapiens) (UniProt Q9BYP7); assay: Inhibition of WNK3 (unknown origin) assessed as remaining activity at 1 uM by Kinome scan method relative to control
[20] = target: Tyrosine-protein kinase ZAP-70 (Homo sapiens) (UniProt P43403); assay: Inhibition of ZAP70 (unknown origin) assessed as remaining activity at 1 uM by Kinome scan method relative to control
[21] = target: Serine/threonine-protein kinase 24 (Homo sapiens, UniProt Q9Y6E0); assay: Inhibition of MST3 (unknown origin) in presence of ATP by enzymatic assay
[22] = target: Serine/threonine-protein kinase TAO3 (Homo sapiens, UniProt Q9H2K8); assay: Inhibition of TAOK3 (unknown origin) in presence of ATP by enzymatic assay
HepG2 = assay: Inhibition of Flag-tagged MST1 D109A mutant (unknown origin) in human HepG2 cells assessed as MOB1 phosphorylation level at 3 uM by immunoblot analysis; type: cell-based
Mus musculus = assay: Protection against human hepatocyte transplanted FRG mouse assessed as increase in human albumin level at 1 mg/kg, ip administrated once a day and measured within 6 weeks; type: functional, organism-based; settings: Liver
[23] = target: Serine/threonine-protein kinase 3 (Homo sapiens, UniProt Q13188, D109A/Y101F)

Serine/threonine-protein kinase TAO3, sequence (Q9H2K8 whole entry): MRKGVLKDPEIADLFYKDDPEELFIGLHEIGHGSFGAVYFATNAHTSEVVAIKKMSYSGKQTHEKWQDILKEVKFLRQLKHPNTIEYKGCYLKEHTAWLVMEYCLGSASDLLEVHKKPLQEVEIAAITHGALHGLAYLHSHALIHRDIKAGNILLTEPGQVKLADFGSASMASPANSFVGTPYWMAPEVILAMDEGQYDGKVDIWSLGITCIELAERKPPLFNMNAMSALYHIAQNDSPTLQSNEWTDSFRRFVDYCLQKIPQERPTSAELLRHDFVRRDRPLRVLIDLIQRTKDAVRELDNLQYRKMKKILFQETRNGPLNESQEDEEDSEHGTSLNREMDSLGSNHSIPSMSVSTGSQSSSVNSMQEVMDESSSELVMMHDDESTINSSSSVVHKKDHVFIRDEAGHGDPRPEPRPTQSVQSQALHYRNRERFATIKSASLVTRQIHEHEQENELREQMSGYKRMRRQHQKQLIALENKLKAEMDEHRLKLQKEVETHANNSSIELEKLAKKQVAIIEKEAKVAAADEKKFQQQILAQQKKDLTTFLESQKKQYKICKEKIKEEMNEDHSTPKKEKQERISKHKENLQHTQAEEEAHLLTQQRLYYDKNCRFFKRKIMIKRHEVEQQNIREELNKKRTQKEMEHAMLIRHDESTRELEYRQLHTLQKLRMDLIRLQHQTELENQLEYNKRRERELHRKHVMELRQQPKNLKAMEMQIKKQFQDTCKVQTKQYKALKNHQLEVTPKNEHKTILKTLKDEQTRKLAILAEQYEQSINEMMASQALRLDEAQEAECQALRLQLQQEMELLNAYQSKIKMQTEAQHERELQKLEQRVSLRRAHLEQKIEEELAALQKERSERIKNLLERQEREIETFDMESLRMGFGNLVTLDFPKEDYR
Phosphatidylinositol 3-kinase C2 domain-containing subunit gamma (Homo sapiens), sequence (O75747 whole entry, the tested form may be a part): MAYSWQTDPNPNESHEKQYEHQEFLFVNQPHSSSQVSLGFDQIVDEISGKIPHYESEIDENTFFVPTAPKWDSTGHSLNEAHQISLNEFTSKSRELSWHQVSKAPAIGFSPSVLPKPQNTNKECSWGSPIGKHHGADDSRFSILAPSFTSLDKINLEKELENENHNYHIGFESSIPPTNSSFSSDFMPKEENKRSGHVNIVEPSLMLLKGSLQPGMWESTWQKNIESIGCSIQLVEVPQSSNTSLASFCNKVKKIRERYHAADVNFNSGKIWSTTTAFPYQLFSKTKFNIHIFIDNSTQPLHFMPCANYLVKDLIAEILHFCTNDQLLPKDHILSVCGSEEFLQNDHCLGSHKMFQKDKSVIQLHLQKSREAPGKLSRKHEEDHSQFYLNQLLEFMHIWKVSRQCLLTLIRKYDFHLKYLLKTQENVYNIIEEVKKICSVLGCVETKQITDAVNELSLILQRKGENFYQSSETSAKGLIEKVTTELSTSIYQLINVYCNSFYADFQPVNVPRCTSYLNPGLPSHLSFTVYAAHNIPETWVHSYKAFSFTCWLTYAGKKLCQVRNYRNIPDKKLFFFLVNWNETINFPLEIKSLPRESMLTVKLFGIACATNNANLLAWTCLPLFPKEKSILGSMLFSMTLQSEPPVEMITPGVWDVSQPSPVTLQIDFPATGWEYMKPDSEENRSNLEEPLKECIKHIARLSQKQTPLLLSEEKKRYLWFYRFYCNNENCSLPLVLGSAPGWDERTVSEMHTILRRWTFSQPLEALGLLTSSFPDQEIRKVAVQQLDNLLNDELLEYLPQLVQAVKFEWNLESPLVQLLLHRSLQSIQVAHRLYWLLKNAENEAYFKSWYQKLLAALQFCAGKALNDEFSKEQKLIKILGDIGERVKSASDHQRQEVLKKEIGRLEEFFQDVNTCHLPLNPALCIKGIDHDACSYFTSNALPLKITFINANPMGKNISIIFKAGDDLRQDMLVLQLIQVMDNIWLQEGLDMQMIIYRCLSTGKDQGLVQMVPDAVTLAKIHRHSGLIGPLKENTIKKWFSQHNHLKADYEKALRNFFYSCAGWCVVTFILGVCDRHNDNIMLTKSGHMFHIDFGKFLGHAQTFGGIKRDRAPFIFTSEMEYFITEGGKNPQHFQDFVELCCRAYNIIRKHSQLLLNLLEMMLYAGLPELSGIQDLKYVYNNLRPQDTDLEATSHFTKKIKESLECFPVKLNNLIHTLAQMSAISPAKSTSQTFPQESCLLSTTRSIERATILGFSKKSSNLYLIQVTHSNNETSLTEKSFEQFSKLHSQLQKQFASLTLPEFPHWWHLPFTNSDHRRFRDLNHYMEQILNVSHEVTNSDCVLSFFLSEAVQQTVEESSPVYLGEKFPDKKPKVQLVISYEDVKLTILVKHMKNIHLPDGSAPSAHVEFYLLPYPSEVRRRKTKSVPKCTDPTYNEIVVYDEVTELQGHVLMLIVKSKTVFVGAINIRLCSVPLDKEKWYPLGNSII
Tyrosine-protein kinase JAK1, sequence (P23458 whole entry, the tested form may be a part): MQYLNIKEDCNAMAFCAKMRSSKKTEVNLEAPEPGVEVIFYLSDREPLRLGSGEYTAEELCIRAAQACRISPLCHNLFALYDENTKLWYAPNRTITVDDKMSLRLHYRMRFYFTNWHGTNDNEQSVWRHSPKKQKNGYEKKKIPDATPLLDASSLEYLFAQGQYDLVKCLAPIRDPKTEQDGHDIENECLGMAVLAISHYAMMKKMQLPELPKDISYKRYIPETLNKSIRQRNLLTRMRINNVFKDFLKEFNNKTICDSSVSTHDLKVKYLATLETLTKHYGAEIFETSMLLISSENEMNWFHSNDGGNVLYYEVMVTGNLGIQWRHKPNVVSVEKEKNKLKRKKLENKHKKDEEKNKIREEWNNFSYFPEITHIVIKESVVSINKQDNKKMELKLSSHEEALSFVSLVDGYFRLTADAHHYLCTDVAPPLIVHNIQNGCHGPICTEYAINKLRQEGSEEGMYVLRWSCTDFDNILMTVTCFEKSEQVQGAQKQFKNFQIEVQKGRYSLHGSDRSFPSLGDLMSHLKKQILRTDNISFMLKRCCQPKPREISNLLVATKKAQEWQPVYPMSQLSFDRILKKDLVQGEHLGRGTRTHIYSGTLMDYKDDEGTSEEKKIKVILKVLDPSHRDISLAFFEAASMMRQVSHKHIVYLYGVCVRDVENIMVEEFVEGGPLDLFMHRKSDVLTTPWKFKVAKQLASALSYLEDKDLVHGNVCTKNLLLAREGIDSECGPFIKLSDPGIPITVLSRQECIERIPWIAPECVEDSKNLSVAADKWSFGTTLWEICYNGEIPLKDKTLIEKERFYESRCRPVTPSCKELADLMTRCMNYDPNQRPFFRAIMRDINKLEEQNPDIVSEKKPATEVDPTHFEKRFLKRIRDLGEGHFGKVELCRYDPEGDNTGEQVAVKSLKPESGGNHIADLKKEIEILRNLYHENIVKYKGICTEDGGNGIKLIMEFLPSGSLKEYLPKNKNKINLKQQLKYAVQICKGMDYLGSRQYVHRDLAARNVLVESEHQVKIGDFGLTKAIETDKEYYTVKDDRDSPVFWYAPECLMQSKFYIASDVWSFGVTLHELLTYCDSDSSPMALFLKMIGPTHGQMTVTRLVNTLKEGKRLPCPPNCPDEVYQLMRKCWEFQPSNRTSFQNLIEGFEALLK
Mitogen-activated protein kinase 9 (Homo sapiens), sequence (P45984 whole entry, looked up): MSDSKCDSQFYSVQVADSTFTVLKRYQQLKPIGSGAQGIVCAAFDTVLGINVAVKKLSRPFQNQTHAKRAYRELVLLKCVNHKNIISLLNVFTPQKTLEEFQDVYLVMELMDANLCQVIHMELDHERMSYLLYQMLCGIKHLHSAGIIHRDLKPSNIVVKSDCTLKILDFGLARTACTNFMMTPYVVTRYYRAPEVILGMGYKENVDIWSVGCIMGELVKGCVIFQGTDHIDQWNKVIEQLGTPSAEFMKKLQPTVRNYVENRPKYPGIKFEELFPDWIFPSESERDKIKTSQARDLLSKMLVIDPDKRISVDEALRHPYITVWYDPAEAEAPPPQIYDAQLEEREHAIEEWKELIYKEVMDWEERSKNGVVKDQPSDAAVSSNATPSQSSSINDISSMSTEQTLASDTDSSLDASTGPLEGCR
Tyrosine-protein kinase ZAP-70 (Homo sapiens), sequence (P43403 whole entry): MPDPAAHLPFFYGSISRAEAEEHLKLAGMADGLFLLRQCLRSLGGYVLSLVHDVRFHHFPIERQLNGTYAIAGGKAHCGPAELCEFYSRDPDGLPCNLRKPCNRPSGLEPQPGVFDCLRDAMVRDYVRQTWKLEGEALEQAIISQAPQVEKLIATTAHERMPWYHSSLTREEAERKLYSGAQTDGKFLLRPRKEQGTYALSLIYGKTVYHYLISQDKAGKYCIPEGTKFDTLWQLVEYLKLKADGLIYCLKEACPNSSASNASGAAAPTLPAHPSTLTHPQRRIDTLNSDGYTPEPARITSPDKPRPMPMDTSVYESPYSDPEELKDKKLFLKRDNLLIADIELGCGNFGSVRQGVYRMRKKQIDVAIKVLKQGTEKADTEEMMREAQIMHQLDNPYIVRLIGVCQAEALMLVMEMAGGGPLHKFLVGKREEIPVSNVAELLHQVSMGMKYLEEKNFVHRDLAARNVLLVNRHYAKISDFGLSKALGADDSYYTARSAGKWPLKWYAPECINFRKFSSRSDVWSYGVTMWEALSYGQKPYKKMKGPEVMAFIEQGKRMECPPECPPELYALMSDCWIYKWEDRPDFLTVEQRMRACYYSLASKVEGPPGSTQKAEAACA
Serine/threonine-protein kinase Nek3 (Homo sapiens), sequence (P51956 whole entry, the tested form may be a part): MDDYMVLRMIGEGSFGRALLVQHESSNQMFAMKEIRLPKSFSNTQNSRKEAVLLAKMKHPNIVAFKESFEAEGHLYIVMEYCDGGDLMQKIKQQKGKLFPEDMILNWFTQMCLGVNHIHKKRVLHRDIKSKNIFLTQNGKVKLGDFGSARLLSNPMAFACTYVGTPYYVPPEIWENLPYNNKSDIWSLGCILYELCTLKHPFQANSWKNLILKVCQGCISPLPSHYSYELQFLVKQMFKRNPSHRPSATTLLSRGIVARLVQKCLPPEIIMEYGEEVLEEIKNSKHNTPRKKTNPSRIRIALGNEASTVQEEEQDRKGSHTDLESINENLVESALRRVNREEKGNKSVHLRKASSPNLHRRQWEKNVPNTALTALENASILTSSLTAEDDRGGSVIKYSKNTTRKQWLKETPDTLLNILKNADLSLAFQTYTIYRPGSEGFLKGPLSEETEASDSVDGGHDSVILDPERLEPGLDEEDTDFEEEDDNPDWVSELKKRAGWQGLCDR

## CN1C(=O)c2sccc2N(C)c2nc(Nc3ccc(S(N)(=O)=O)cc3)ncc21
[1]
  pIC50: 7.15
[2]
  Activity: 70%
[3]
  Activity: 26%
[4]
  Activity: 48%
[5]
  Activity: 85%
[6]
  Activity: 90%
[7]
  Activity: 72%
[8]
  Activity: 90%
[9]
  Activity: 91%
[10]
  Activity: 96%
[11]
  Activity: 97%
[12]
  Activity: 82%
[13]
  Activity: 100%
[14]
  Activity: 66%
[15]
  Activity: 100%
[16]
  Activity: 80%
[17]
  Activity: 100%
[18]
  Activity: 21%
[19]
  Activity: 71%
[20]
  Activity: 90%
[21]
  pIC50: 7.35
[22]
  pIC50: 6.60
HepG2
  inhibition: Active
Mus musculus
  Activity: Active
[23]
  pIC50: 5.78
